Measurements as given in the M2OR odorant receptor database.

Columns and labels:
Details in all cases: stereoisomer not certain
O13C2 H6Q = system: O13C2 H6Q
Outline: (§1)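 Values were gathered from published papers (main text and supplementary material), with extra details requested from the original authors when needed, and checked for typos and inconsistencies. Each receptor–molecule pair is called responsive (active) if the original authors judged the measured signal statistically different from baseline, and non-responsive (inactive) otherwise. Assay methods varied by source, often transient mammalian cell-line luciferase assays. Recorded details include cell line, G-protein, co-transfected protein and tags.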

O13C8 A19D = system: O13C8 A19D
Outline: as §1

O13C9 H17L V19G L23H = system: O13C9 H17L V19G L23H
Outline: as §1

O13C9 Q6H = system: O13C9 Q6H
Outline: as §1

O13F1 F18S T254M = system: O13F1 F18S T254M
Outline: as §1

O13F1 F18S = system: O13F1 F18S
Outline: as §1

O13G1 K46I M146L = system: O13G1 K46I M146L
Outline: as §1

O13G1 = system: O13G1
Outline: as §1

O13H1 Y266S = system: O13H1 Y266S
Outline: as §1

O13J1 = system: O13J1
Outline: as §1

Measured: odorant receptor agonist call

O13G1, sequence (as listed by the source): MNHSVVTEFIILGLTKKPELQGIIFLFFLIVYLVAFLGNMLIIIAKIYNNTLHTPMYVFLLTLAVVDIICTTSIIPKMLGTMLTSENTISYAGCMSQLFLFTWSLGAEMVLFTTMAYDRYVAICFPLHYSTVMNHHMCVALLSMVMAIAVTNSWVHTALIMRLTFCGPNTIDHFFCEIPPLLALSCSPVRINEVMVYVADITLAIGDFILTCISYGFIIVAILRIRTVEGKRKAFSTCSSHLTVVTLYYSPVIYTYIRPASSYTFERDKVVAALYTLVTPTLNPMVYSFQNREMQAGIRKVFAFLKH
O13F1 F18S, sequence (as listed by the source, stated change not applied): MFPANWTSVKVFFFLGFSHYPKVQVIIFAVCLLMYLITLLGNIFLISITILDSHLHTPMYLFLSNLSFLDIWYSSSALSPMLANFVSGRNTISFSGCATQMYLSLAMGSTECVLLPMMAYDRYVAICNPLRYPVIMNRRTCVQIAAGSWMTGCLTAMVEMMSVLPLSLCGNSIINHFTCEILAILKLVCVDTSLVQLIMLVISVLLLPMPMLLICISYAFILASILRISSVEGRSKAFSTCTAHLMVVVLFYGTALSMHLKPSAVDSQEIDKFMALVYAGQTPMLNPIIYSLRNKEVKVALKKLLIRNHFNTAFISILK
O13C9 Q6H, sequence (as listed by the source): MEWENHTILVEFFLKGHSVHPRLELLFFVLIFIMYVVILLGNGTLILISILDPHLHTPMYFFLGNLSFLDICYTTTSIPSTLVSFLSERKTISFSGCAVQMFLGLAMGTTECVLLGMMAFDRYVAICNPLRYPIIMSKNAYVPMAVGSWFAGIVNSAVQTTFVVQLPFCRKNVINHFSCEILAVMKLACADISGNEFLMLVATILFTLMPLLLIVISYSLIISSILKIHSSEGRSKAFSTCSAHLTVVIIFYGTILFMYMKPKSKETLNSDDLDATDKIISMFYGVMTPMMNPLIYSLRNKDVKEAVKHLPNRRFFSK
O13J1, sequence (as listed by the source): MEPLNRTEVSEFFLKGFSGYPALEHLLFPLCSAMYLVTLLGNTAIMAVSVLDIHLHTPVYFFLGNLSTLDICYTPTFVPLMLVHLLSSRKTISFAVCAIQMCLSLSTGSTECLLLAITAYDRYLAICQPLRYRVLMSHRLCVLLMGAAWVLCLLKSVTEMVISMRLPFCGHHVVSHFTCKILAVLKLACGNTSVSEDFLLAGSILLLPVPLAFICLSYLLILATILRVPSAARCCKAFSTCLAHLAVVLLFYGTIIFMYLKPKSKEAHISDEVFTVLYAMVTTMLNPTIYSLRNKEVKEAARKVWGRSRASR
O13H1 Y266S, sequence (as listed by the source, stated change not applied): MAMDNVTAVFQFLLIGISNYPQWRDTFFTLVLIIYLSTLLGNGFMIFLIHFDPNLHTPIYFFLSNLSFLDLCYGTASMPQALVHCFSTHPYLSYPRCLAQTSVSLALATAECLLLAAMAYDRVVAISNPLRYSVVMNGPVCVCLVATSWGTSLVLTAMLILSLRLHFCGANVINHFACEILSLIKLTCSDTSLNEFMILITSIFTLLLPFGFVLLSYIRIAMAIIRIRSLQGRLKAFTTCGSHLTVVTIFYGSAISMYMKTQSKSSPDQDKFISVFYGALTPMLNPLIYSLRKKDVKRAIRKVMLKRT
O13C8 A19D, sequence (as listed by the source, stated change not applied): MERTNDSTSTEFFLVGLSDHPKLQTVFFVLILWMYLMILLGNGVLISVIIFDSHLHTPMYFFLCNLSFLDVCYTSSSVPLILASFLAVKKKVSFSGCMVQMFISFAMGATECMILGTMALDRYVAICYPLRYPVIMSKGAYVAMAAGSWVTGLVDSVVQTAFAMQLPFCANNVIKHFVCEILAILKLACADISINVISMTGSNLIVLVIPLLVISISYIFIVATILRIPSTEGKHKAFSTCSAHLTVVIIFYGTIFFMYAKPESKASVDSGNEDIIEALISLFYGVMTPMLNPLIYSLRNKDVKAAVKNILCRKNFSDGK
O13C2 H6Q, sequence (as listed by the source): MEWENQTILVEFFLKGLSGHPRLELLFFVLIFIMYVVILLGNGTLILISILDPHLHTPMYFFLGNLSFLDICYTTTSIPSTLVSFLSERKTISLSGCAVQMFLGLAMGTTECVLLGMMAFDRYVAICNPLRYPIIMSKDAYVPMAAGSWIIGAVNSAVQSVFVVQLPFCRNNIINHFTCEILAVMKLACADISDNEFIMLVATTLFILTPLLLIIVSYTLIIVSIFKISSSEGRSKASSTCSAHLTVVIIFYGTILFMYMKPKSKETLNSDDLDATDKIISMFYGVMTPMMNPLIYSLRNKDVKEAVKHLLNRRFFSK

C=CCOC(=O)Cc1ccccc1
inactive: all assays above
